Test results from ChEMBL document CHEMBL1926607 (J Med Chem, 2011).

Assays:
[1] = target: 5-hydroxytryptamine receptor 2A (Rattus norvegicus, UniProt P14842); assay: Displacement of [3H]ketanserin from 5HT2A receptor in Sprague-Dawley albinus rat frontal cortex membranes after 15 mins; format: cell membranes, Membrane
Procedure, shortened: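 Rat frontal cortex membranes (male Sprague–Dawley, 180–200 g). Nonspecific binding was set with 1 μM cinanserin.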

[2] = target: T1, 5-hydroxytryptamine receptor 1A (Rattus norvegicus, UniProt P19327); assay: Displacement of [3H]-8-OH-DPAT from 5-HT1A receptor in Sprague-Dawley albinus rat cerebral cortex membranes after 15 mins; format: cell membranes, Membrane
T1 sequence (P19327 whole entry): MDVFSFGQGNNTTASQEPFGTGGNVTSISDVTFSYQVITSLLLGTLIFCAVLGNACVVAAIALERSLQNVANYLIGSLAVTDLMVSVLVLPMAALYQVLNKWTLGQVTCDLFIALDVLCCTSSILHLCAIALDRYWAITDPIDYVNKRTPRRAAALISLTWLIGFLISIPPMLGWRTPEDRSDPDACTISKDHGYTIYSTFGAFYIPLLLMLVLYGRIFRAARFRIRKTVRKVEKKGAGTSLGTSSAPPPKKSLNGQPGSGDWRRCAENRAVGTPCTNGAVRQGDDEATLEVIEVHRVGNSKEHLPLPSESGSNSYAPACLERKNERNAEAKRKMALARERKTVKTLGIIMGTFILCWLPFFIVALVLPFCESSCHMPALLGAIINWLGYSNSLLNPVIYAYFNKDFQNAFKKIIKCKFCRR

[3] = target: T2, 5-hydroxytryptamine receptor 1A (Homo sapiens) (UniProt P08908); assay: Agonist activity at human 5HT1A receptor expressed in human HeLa cells assessed as inhibition of forskolin-stimulated cAMP production pretreated 20 mins before forskolin challenge measured after 2 hrs by RIA relative to control; format: functional, cell-based
T2 sequence (whole entry): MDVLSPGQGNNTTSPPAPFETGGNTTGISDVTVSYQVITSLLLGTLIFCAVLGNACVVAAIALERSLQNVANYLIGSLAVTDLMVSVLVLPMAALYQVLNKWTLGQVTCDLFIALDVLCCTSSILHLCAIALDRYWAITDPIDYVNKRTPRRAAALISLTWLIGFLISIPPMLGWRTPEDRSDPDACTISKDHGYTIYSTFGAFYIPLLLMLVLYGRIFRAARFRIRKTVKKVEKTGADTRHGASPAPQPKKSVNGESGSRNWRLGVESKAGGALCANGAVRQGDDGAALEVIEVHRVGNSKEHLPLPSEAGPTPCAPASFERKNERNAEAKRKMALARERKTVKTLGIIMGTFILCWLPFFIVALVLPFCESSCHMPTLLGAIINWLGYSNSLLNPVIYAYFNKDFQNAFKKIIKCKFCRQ

[4] = target: T3, 5-hydroxytryptamine receptor 1A (Homo sapiens, UniProt P08908); assay: Agonist activity at human 5HT1A receptor expressed in human HeLa cells assessed as inhibition of forskolin-stimulated cAMP production […] measured after 2 hrs by RIA; format: functional, cell-based
T3 sequence (P08908 whole entry): T2 sequence (whole entry)
Procedure, shortened: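 HeLa cells stably expressing the h5-HT1AR, grown in DMEM with 2 mM glutamine, 1 mM pyruvate and 10% heat-inactivated FCS, and used after 2–3 days at about 7.5 × 10^4 cells/well. After a PBS wash, cells were incubated 10 min in PBS with 0.5 mM isobutylmethylxanthine and 10 μM forskolin, with or without compound. The reaction was stopped with ice-cold ethanol, extracted 2 h and lyophilized; cAMP was measured by RIA.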

[5] = target: T4, Adrenergic receptor alpha-1 (Rattus norvegicus, UniProt P15823+P23944+P43140); assay: Displacement of [3H]prazosin from alpha1 adrenoceptor in Sprague-Dawley albinus rat cerebral cortex membranes after 30 mins; format: cell membranes, Membrane
T4 sequence (P15823 whole entry): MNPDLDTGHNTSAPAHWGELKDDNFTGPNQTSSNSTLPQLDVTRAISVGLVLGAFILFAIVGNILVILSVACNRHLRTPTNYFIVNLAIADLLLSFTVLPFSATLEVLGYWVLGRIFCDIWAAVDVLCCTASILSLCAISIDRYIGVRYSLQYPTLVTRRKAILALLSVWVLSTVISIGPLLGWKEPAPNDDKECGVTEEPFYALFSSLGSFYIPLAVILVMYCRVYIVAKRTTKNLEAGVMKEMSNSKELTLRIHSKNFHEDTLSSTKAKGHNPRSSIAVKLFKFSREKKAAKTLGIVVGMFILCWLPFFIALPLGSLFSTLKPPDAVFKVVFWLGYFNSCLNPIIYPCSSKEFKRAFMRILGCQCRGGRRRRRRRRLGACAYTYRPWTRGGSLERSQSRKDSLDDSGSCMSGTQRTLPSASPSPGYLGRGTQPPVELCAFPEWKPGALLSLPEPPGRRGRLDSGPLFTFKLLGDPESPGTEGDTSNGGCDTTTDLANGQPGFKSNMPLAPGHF
T4 sequence (P23944 whole entry): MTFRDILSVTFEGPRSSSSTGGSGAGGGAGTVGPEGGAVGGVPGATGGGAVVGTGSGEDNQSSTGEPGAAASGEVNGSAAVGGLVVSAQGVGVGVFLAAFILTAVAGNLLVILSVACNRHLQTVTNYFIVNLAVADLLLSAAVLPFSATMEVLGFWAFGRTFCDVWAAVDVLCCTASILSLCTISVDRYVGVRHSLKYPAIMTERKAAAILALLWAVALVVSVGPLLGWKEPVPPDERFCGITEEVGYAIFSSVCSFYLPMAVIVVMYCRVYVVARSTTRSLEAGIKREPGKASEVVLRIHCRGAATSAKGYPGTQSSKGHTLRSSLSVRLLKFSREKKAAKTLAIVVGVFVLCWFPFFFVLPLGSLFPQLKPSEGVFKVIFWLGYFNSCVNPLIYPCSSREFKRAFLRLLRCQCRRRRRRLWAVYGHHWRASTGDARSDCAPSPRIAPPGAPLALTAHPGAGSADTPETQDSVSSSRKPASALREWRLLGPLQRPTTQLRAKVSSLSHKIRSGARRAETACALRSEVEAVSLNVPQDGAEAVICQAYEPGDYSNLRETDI
T4 sequence (P43140 whole entry): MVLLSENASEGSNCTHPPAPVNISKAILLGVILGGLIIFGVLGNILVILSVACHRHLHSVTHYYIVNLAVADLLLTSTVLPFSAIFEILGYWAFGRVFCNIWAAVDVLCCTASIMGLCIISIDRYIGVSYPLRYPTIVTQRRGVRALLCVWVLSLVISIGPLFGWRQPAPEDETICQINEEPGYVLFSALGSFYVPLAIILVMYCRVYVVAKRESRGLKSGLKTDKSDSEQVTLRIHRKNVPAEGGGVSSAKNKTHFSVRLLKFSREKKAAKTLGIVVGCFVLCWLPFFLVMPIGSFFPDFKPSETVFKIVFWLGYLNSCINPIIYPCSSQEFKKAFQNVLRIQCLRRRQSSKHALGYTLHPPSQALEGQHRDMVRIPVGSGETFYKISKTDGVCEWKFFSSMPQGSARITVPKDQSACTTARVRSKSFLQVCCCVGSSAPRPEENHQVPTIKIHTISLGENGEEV
Procedure, shortened: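 Rat cerebral cortex membranes (about 250 μg protein; male Sprague–Dawley, 180–200 g) in 50 mM Tris-HCl with 10 mM MgCl2, pH 7.4. Incubation was 30 min at 25 °C with 0.2 nM [3H]prazosin and six competitor concentrations. Nonspecific binding was set with 10 μM phentolamine.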

[6] = target: T5, 5-hydroxytryptamine receptor 3A (Rattus norvegicus, UniProt P35563); assay: Displacement of [3H]-LY278584 from 5HT3 receptor in Sprague-Dawley albinus rat cerebral cortex membranes after 30 mins; format: cell membranes, Membrane
T5 sequence (P35563 whole entry): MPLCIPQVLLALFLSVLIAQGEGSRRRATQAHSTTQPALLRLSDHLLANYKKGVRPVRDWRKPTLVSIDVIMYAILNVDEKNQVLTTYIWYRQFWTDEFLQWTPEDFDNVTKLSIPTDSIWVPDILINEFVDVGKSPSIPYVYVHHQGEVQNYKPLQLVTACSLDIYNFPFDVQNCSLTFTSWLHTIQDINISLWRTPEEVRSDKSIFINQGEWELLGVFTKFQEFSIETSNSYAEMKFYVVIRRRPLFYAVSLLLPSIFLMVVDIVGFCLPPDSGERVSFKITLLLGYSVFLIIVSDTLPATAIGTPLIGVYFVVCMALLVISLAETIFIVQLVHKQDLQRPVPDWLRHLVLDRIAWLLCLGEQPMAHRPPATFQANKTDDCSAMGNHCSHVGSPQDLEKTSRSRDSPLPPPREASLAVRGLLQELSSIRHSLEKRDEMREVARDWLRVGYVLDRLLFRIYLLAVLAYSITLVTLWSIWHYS

D(2) dopamine receptor = D(2) dopamine receptor (Rattus norvegicus, UniProt P61169); assay: Displacement of [3H]spiperone from dopamine D2 receptor in Sprague-Dawley albinus rat striatal membranes after 15 mins; format: cell membranes, Membrane
[7] = target: 5-hydroxytryptamine receptor 7 (Rattus norvegicus, UniProt P32305); assay: Displacement of [3H]-5-CT from 5HT7 receptor in Sprague-Dawley albinus rat hyphalamic membranes after 120 mins; format: cell membranes, Membrane
[8] = target: 5-hydroxytryptamine receptor 4 (Rattus norvegicus, UniProt Q62758); assay: Displacement of [3H]GR113808 from 5HT4 receptor in Sprague-Dawley albinus rat striatal membranes after 30 mins by scintillation counting; format: cell membranes, Membrane
Chain of 5-hydroxytryptamine receptor 4 (Q62758 whole entry): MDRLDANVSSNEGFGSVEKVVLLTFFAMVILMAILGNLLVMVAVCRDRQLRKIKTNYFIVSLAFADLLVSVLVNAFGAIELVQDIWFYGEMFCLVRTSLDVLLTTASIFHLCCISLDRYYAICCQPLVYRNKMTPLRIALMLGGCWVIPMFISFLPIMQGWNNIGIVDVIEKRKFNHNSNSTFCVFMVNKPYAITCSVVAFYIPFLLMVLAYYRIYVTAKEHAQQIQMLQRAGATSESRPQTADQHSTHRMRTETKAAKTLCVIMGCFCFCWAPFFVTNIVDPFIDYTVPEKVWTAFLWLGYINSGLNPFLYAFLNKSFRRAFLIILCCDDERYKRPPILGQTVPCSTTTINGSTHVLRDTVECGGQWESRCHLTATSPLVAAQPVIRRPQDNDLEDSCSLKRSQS

Chain of 5-hydroxytryptamine receptor 2A (P14842 whole entry): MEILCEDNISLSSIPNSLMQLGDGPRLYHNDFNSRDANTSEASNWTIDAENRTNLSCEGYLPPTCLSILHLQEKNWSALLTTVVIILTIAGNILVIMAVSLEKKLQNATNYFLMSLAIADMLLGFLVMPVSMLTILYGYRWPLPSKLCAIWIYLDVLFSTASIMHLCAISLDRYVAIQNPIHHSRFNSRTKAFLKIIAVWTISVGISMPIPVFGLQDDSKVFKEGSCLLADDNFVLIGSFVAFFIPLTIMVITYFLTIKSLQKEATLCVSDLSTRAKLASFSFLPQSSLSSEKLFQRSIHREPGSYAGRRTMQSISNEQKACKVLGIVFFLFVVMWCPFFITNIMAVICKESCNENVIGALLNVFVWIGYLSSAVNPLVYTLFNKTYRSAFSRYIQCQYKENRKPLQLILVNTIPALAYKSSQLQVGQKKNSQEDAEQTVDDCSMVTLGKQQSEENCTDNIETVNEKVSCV
Chain of D(2) dopamine receptor (P61169 whole entry): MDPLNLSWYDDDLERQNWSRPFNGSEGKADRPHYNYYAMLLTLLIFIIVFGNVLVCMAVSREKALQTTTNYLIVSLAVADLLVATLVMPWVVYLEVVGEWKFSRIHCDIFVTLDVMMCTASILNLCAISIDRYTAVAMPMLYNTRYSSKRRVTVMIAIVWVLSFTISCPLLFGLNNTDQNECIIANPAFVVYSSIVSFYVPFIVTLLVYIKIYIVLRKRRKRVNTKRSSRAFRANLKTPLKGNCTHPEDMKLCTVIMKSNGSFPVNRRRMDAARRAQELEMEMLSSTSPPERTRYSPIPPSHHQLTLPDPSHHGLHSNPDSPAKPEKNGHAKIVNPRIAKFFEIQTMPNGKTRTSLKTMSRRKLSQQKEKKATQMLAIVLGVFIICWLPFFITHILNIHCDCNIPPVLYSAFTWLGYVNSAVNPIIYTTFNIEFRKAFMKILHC
Chain of 5-hydroxytryptamine receptor 7 (P32305 whole entry): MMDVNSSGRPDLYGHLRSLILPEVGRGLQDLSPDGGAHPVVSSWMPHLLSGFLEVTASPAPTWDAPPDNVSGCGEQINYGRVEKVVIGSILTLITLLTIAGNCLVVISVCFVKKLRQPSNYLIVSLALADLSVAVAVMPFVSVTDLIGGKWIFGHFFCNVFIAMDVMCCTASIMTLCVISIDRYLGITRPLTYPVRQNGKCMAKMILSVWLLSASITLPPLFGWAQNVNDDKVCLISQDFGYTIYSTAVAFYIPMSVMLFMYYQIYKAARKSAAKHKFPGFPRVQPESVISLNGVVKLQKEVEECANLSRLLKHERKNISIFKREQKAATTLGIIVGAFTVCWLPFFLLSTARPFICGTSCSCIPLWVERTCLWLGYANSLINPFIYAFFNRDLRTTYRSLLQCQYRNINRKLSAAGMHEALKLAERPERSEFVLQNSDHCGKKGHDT

Row | Ki [1] [nM] | Ki [2] [nM] | Emax [3] [%] | Compound | also measured
1 | > 1000 | 27 | – | O=C1C2CCCN2C(=O)N1C/C=C/CNCC1CCc2ccccc2O1 (stereo not drawn) | –
2 | > 1000 | 8.2 | 94.3 | O=C1C2CCCN2C(=O)N1CCCNCC1CCc2ccccc2O1 (stereo not drawn) | EC50 [4]: 23.3 nM
3 | > 1000 | 12.9 | 92.5 | O=C1C2CCCN2C(=O)N1CCCCCNCC1CCc2ccccc2O1 (stereo not drawn) | EC50 [4]: 157 nM
4 | > 1000 | 5.9 | 91.2 | O=C1C2CCCN2C(=O)N1CCCCCCNCC1CCc2ccccc2O1 (stereo not drawn) | EC50 [4]: 21.8 nM
5 | > 1000 | 15.1 | 89.6 | O=C1CSC(=O)N1CCCCNCC1CCc2ccccc2O1 (stereo not drawn) | –
6 | > 1000 | 28 | – | O=C1C2CCCN2C(=O)N1Cc1ccc(CNCC2CCc3ccccc3O2)cc1 (stereo not drawn) | –
7 | – | – | – | Cl.O=C1C2CCCN2C(=O)N1CCCCNCCc1ccc2ccccc2c1 (stereo not drawn) | Ki [5]: 99 nM; Ki [6]: > 1000 nM; Ki (D(2) dopamine receptor): > 1000 nM
8 | > 1000 | 13 | 89.3 | O=C1C2CSCN2C(=O)N1CCCCNCC1CCc2ccccc2O1 (stereo not drawn) | –
9 | > 1000 | – | – | Cl.O=C1C2CCCN2C(=O)N1CCCCNCCc1cccc2ccccc12 (stereo not drawn) | Ki [7]: > 1000 nM; Ki [5]: > 1000 nM; Ki [6]: > 1000 nM; Ki (D(2) dopamine receptor): > 1000 nM; Ki [8]: > 1000 nM
10 | > 1000 | 34 | – | Cl.O=C1C2CCCCN2C(=O)CN1CCCCNCC1CCc2ccccc2O1 (stereo not drawn) | Ki [7]: > 1000 nM; Ki [5]: 67 nM; Ki [6]: > 1000 nM; Ki (D(2) dopamine receptor): > 1000 nM; Ki [8]: > 1000 nM
11 | – | 87.6 | – | O=C1C2CCCN2C(=O)N1CCCCCCCCNCC1CCc2ccccc2O1 (stereo not drawn) | –
12 | – | > 1000 | – | O=C1C2CCCN2C(=O)N1CCCCNCc1cccc2ccccc12 (stereo not drawn) | –

Row | Compound | Ki [1] [nM] | Ki [2] [nM] | Emax [3] [%] | also measured
13 | O=C1C2CCCN2C(=O)N1CCCCNCCc1ccco1 (stereo not drawn) | – | > 1000 | – | –
14 | O=C1C2CCCN2C(=O)N1CCCCNCc1ccccc1 (stereo not drawn) | – | > 1000 | – | –
15 | O=C1C2CCCN2C(=O)N1CCCCNCc1ccccn1 (stereo not drawn) | – | > 1000 | – | –
